From PubChem
SR-BI DiI-HDL act: activators of SR-BI mediated DiI-HDL uptake, primary screen, ldlA[mSR-BI] CHO cells, DiI fluorescence. hit rate 0.096% among 320,000. activation, % at 12.5 µM. 3 h; 100 = double the neutral-control signal. AID 504775, 2011;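 active = mean replicate activation of at least 60% and every replicate at or above 60%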;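 note: 0% = median plate neutral-control signal and 100% = twice that signal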
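material = CHO ldlA[mSR-BI] cells | medium = Ham's F12 with 0.5% BSA, HEPES 25 mM, pH 7.4 | reagent = fluorescent DiI-HDL, 10 µg/mL final | compound dosing = single-point compound dose | incubation = 3 h, 37 °C | measured by = bottom-read fluorescence, 550/595 nm | measure = HDL uptake via cellular fluorescence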
SR-BI HDL uptake: inhibitors of SR-BI mediated HDL lipid uptake, primary screen, ldlA[mSR-BI] cells, fluorescence, single point. Scavenger receptor class B member 1 (Mus musculus), Q61009. ldlA[mSR-BI] CHO cells, DiI-HDL uptake fluorescence, 3 h. inhibition, % at 12.5 µM. hit rate 0.96% among 320,000. AID 488896, 2010;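 active = mean replicate inhibition of at least 70% and a set share of replicates each scoring 70 or more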;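 note: 0% = median of neutral control wells and 100% = median of positive control wells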
PglD DTNB: C. jejuni PglD acetyltransferase inhibitors, primary screen, biochemical, DTNB colorimetric, single point. UDP-N-acetylbacillosamine N-acetyltransferase PglD (Campylobacter jejuni). purified PglD enzyme, DTNB colorimetric CoA detection. inhibition, % at 12.5 µM. hit rate 0.098% among 360,000; in the data active = inhibition above about 16%, passing the limit was not always enough
N-glyco inh: increase of ERlucT glycosylation luciferase signal, primary screen, N-linked glycosylation inhibitor project, D54 ERlucT cells, luminescence, set 2; D54 ERlucT glycosylation luciferase reporter, 24 h; percent of 100 nM tunicamycin response; reporter increase, % at 12.5 µM; hit rate 0.23% among 360,000;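 active = mean luciferase reporter signal, scaled so untreated is 0 and the glycosylation-blocking control 100, at or above a set limit in every replicate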;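 note: luciferase carries N-glycosylation sites so blocking glycosylation raises the light; 0% = median of neutral control wells and 100% = median of 100 nM tunicamycin wells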
HIV Env fusion: inhibitors of HIV-1 Env-driven cell-cell fusion, primary screen, HeLa-JRFL effector, CEM21 target cells, luciferase | inhibition, % at 12.3 µM | hit rate 1.1% among 360,000;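 active = mean replicate inhibition score of at least 50 and every replicate individually at or above 50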;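 note: 0% = plate neutral controls and 100% = maraviroc near 300 nM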
Rtt109 HAT inh: inhibitors of C. albicans Rtt109/Vps75 HAT, primary screen, biochemical, ThioGlo CoA-SH fluorescence, plate reader | Histone acetyltransferase RTT109 (Candida albicans (strain SC5314 / ATCC MYA-2876)), … | purified Rtt109/Vps75, 4 h | inhibition, % at 34.9 µM | hit rate 0.16% among 330,000;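 active = inhibition of at least 50% in every replicate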
Target sequence (Q5AAJ8 whole entry, looked up): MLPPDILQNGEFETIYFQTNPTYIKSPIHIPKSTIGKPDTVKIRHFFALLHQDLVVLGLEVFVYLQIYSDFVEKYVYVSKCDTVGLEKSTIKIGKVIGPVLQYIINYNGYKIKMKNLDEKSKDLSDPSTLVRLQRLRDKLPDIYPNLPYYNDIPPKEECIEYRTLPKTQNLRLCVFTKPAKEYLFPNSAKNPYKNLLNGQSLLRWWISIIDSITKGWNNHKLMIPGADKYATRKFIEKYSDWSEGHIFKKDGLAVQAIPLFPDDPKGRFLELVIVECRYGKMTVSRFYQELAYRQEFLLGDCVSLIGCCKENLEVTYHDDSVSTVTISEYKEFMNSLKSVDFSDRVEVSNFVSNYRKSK
PglD inh SP: PglD acetyltransferase inhibitors, confirmation, biochemical, DTNB absorbance, single point, cherry-picked samples | Purified C. jejuni PglD, DTNB absorbance 412 nm | 320 tested, under 10 active | inhibition, % at 20 µM | shares compounds with PglD DTNB | AID 743156, 2013;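 active = mean inhibition across replicates of at least 20% with every single replicate also at 20% or more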;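 note: initial rate of CoA release by acetyl transfer from AcCoA to the UDP-4-amino sugar; 0% = median of neutral control wells and 100% = median of positive control wells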
Starred values were filed as active, the others as inactive; nt = no result shown; [ ] = another dose, or the depositor's remark. Sampled rows, rich in hits. Any-hit rate of the full collection: about 1.9%.

SMILES | SR-BI DiI-HDL act | SR-BI HDL uptake | PglD DTNB | N-glyco inh | HIV Env fusion | Rtt109 HAT inh | PglD inh SP
CC(C)Nc1nc(-c2ccccc2)nc(-n2ccnc2)n1 | 3 | -3 | nt | 3 | -117 | 7 | nt
NC(N)=NN=C1CCC(c2ccccc2)CC1 (stereo not given) | nt | nt | 25* | -1 | -6 | 3 | 3
CC(=O)Nc1nc(-c2ccc([N+](=O)[O-])cc2)cs1 | 1 | -1 | nt | 4 | -15 | 3 | nt
COc1ccc(OCC(=O)Nc2ccc3c(c2)nc(CCN2CCN(c4ccccn4)CC2)n3C)cc1 | nt | nt | 0 | -4 | 29 | nt | nt
CCOC(=O)C1CCCN(CCC(=O)Nc2ccc(Br)c(C)c2)C1 (stereo not given) | -17 | 17 | 71* | 3 | 3 | -2 | 0
C[C@@]12C(=O)N(c3cccc(F)c3)C(=O)N1[C@H](c1ccc(Cl)cc1)[C@@H]1C(=O)N(C3CCCCC3)C(=O)[C@@H]12 | 13 | -13 | 1 | 0 | 1 | 3 | nt
Cc1noc(C)c1NC(=O)N(C)C[C@H]1OCCCC[C@@H](C)Oc2ccc(NS(=O)(=O)c3ccccc3)cc2C(=O)N([C@H](C)CO)C[C@H]1C | nt | nt | -1 | nt | -22[16.7 µM] | nt | nt
Cc1nnc(N2C(=O)c3ccc(Br)cc3C2=O)s1 | -1 | 1 | 22* | 4 | -9 | 3 | 2
CCOC(=O)C1=C(C)N(c2ccccc2)C(=O)NC1c1cccc([N+](=O)[O-])c1 (stereo not given) | -13 | 13 | 21* | -1 | -31 | 6 | -4
Cc1ccc2nc(/C(C#N)=N/O)[nH]c2c1 | 6 | -6 | 38* | 0 | nt | -9 | -12
CC(C)NC(=O)Nc1ccc2c(c1)C(=O)N([C@@H](C)CO)C[C@@H](C)[C@H](CN(C)C(=O)NC1CCCCC1)OCCCC[C@H](C)O2 | nt | nt | 0 | nt | 12[16.7 µM] | nt | nt
O=C1C=CC(=O)N1c1ccc(Nc2ccccc2)cc1 | -34 | 34 | 5 | -1 | -6 | -4 | nt
COC(=O)c1cc(C)ccc1OCc1ccc([N+](=O)[O-])cc1 | -27 | 27 | 23* | -1 | -29 | -7 | -3
O=C(CSCCO)Nc1cccc(C(F)(F)F)c1 | 18 | -18 | 23* | -1 | -12 | -1 | -1
COc1ccc(CCCNC(=O)C2(C)Cc3c(-c4ccc5c(c4)OCO5)ccnc3O2)cc1 (stereo not given) | nt | nt | 22* | 22 | -142 | nt | 0
O=C(NCc1ccco1)Oc1ccccc1 | 9 | -9 | 21* | -1 | -53 | 0 | -6
COc1ccc(NC(=O)c2cccc3c2C(=O)c2ccc(-c4ccc(F)cc4OCc4ccccc4)cc2S3(=O)=O)cc1 | -62 | 62 | -2 | 10 | -6 | 8 | nt
CCCCn1c(SCC(=O)N2CCCCC2)nc2cc(S(N)(=O)=O)ccc21 | -8 | 8 | 45* | 1 | -36 | -12 | 2
FC(F)(F)c1ccncc1-c1nnc(C2CCCCC2)o1 | 20 | -20 | 22* | -1 | -5 | -3 | 0
CCCOc1ccc(S(=O)(=O)NCCN2CCOCC2)c2ccccc12 | -7 | 7 | 23* | -1 | nt | -1 | 1
CCCCc1ccc(S(=O)(=O)NC(=O)C2(C)CCN2C(=O)CCc2cccs2)cc1 (stereo not given) | nt | nt | 69* | 1 | -30 | nt | 3
CC(C)Oc1cc(F)ccc1-c1cc(C(=O)NCC2CCCCC2)[nH]n1 | nt | nt | 23* | -4 | 19 | nt | 12
COc1ccc(NC(=O)c2ccc(Cl)c(S(=O)(=O)N3CC(C)OC(C)C3)c2)cn1 (stereo not given) | -53 | 53 | -7 | 3 | nt | -14 | nt
Cc1ccccc1C(=O)N[C@@H](CC(C)C)C(=O)N1CCC[C@H]1C(=O)NCc1ccccc1 | nt | nt | nt | nt | -47 | nt | nt
O=C(NCCN1CCCC1)[C@H]1N[C@H]2c3ccc(C4=CCCCC4)c(=O)n3C[C@H]2[C@@H]1CO | nt | nt | 1 | nt | nt | nt | nt
CCOC(=O)CNC(=S)N(Cc1ccccc1)Cc1cccnc1 | 39 | -39 | 32* | 4 | 10 | 9 | 1
COC(=O)C(=N/Nc1ccccc1C(=O)OC)/C(C)=N/O | -21 | 21 | 20* | 0 | -4 | 4 | 2
C[C@@H]1CN([C@@H](C)CO)C(=O)c2cc(C#CCN(C)C)cnc2O[C@H]1CN(C)C(=O)NC1CCCC1 | nt | nt | 0 | nt | -10[16.7 µM] | nt | nt
